A short description of experiment [1]: Selectivity is defined as the ratio of the IC50(hecNOS) to IC50(hiNOS). In short, it runs like this:
(§1)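 Ratio of IC50 for the endothelial or neuronal isoform to IC50 for the inducible isoform. All three recombinant human enzymes were assayed by [3H]arginine-to-[3H]citrulline conversion at 30 µM final L-arginine, 37 °C for 15 min. Both constitutive isoforms had 40 nM calmodulin. Each compound tested at eight concentrations.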

Experiment [2] addresses Nitric oxide synthase, inducible (Homo sapiens, UniProt P35228). In words: Inhibitory activity against human inducible nitric oxide synthase. In short, it runs like this:
(§2)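 Recombinant human enzymes expressed in Sf9 cells by baculovirus and partially purified on DEAE-Sepharose from soluble extracts. Assay in 50 mM Tris pH 7.6 with BSA, DTT, CaCl2, FAD, tetrahydrobiopterin, NADPH, 30 µM final L-arginine with L-[2,3-3H]arginine. Endothelial form also given 40 nM calmodulin. 15 min at 37 °C, stopped with EGTA buffer. [3H]citrulline isolated on cation exchange and counted. IC50 from eight concentrations, at least duplicate.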

Experiment [3] in a line: Selectivity is defined as the ratio of the IC50(hncNOS) to IC50(hiNOS). The essentials:
as §1

In a further experiment the target is Nitric oxide synthase 1 (Homo sapiens, UniProt P29475). Kind of experiment: Inhibitory activity against human Neuronal nitric oxide synthase.
A further experiment deals with T1, Nitric oxide synthase 3 (Homo sapiens, UniProt P29474).
T1 sequence (P29474 whole entry): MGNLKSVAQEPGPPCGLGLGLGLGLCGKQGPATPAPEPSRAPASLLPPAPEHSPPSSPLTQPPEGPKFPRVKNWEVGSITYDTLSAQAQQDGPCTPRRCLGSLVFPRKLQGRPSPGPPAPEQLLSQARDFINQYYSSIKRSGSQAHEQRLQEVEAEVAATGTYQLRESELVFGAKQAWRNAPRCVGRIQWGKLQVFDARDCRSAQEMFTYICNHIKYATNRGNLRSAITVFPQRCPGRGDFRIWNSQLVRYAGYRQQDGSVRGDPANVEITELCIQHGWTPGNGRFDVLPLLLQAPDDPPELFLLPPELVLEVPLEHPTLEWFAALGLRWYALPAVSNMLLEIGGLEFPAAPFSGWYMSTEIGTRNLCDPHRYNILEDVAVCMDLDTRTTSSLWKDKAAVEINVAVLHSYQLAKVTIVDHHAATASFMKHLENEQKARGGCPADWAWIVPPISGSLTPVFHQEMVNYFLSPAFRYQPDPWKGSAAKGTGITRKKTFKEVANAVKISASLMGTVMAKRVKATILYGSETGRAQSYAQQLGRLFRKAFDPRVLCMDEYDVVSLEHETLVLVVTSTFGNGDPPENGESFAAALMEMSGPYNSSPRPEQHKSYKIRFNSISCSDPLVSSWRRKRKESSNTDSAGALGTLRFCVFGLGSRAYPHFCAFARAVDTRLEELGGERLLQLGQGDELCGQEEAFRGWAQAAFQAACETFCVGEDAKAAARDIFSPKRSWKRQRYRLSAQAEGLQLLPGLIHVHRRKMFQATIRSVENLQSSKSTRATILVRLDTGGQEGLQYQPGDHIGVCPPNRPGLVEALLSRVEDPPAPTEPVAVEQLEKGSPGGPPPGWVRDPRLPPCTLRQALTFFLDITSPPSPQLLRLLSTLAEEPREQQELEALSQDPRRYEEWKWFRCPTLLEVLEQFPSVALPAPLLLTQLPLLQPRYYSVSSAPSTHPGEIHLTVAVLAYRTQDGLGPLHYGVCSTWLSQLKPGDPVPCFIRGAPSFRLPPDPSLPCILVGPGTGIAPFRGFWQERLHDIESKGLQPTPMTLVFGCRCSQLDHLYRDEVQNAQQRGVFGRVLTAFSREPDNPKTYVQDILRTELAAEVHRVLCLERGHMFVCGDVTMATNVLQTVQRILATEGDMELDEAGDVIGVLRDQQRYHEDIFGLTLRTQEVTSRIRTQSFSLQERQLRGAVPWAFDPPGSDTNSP
Kind of experiment: Inhibitory activity against human Endothelial nitric oxide synthase. In short, it runs like this: as §2

Among the data in ChEMBL document CHEMBL1129751, “2-Iminopiperidine and other 2-iminoazaheterocycles as potent inhibitors of human nitric oxide synthase isoforms” (J Med Chem, 1996) are Selectivity and IC50 values, retold here.

In general, IC50 refers to the concentration needed to halve the response being measured. High values mean lower potency, low ones higher potency.

Chain of Nitric oxide synthase 1 (P29475 whole entry): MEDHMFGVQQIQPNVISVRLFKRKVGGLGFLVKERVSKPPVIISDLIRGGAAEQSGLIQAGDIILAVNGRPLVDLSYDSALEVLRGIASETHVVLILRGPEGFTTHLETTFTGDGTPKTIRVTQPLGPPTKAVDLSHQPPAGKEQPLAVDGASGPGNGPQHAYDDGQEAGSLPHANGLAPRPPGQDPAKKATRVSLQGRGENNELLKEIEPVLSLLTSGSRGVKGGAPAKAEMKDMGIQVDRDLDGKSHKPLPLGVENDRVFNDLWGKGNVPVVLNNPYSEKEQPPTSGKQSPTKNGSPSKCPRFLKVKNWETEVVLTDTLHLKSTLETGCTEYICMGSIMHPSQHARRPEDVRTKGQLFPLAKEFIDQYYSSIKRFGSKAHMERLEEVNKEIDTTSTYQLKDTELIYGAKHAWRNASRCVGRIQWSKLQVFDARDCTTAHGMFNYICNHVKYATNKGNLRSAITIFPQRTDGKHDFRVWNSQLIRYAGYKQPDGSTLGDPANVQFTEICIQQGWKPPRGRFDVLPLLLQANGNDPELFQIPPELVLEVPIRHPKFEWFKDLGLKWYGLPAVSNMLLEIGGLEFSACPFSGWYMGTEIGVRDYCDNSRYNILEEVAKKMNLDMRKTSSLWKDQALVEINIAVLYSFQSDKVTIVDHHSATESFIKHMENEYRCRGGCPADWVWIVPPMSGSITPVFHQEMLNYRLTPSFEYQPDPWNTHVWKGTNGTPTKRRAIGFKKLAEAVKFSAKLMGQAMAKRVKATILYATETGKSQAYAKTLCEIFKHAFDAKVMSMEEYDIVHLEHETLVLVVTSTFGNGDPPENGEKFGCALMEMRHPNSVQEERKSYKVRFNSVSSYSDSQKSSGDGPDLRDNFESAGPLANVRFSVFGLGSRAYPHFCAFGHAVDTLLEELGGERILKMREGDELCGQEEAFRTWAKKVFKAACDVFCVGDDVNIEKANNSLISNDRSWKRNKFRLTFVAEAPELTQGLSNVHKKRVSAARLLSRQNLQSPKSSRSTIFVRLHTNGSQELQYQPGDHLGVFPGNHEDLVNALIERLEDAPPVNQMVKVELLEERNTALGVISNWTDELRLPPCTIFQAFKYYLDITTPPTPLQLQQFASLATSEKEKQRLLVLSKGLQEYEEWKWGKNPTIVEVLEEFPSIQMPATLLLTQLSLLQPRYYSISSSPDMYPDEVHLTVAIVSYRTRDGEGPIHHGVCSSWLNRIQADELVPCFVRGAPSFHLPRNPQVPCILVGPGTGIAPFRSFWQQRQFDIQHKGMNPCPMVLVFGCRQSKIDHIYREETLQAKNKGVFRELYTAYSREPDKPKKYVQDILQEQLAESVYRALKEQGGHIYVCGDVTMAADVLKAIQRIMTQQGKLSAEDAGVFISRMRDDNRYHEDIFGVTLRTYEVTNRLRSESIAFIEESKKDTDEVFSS
Chain of Nitric oxide synthase, inducible (P35228 whole entry): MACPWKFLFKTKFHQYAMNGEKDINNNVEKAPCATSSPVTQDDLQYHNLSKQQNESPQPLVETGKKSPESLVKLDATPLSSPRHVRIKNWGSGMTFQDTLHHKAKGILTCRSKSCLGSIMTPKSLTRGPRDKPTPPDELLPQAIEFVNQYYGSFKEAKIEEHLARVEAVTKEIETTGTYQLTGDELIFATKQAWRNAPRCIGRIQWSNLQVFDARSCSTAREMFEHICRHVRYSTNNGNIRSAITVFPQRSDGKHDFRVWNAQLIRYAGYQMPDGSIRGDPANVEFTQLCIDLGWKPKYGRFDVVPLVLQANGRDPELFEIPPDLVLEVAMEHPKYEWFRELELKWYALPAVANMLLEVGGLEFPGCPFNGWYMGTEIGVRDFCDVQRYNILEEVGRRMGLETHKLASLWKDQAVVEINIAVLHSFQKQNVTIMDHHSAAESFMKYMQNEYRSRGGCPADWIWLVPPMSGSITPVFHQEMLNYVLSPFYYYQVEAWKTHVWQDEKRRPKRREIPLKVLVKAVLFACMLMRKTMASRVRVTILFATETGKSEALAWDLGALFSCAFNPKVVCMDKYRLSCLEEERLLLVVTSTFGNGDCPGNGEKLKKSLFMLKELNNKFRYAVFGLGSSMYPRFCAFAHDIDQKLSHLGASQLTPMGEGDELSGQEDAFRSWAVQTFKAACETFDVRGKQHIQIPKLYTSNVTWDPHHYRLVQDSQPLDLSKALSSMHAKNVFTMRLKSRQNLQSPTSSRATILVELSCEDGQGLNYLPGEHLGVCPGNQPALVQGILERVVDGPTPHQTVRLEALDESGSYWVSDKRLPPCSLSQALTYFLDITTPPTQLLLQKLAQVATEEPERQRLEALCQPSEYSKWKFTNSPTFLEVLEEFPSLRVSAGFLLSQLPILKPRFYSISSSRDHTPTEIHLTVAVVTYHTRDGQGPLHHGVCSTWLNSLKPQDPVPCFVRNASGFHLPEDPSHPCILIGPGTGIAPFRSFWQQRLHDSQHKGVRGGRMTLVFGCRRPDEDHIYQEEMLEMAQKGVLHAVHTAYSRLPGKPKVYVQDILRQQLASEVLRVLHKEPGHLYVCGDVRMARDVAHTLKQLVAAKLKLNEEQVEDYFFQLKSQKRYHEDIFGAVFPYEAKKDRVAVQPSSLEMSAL

Regarding `CC(=N)NCCCC[C@H](N)C(=O)O` [L-NIL], the Selectivity worked out at 30 in experiment [1] and 13 in experiment [3]. The IC50 came out at 4.6 µM in experiment [2], 61 µM at Nitric oxide synthase 1 and 138 µM on Nitric oxide synthase 3.

As to `NC1=NCCC1`, the Selectivity in experiment [1] turned out to be 3.6; in experiment [3], 0.8. The values for the IC50 (in experiment [2]; at Nitric oxide synthase 1; against Nitric oxide synthase 3) were 26 µM, 20 µM and 93 µM, respectively.

For the compound `N=C1CCCCN1`, the IC50 in experiment [2] turned out to be 1 µM; on Nitric oxide synthase 3, 4.7 µM.

`N/C1=N/CCCCCCC1`: the Selectivity was 9.2 in experiment [1] and 0.7 in experiment [3].

In the case of `NC1=NCCCO1`, the Selectivity in experiment [1] is 4.6; in experiment [3], 2.1. Also, the IC50 in experiment [2] was determined as 1.8 µM; against Nitric oxide synthase 1 it was 3.7 µM; against Nitric oxide synthase 3, 8.2 µM.

Take `NC1=NCCCS1`: the Selectivity in experiment [1] turned out to be 2.4; in experiment [3], 1.1. The IC50 in experiment [2] was 2.9 µM; against Nitric oxide synthase 1, 3.2 µM; against Nitric oxide synthase 3, 7.1 µM.

Consider `NC1=NCCCCCC1`, for which the figures for the IC50 (in experiment [2]; on Nitric oxide synthase 1; against Nitric oxide synthase 3) were 10 µM, 10 µM and 59 µM, respectively.

Turning to `N=C1CCCCCCCN1`, the IC50 in experiment [2] was found to be 9.8 µM; against Nitric oxide synthase 1, 6.8 µM; on Nitric oxide synthase 3 it was 90 µM.

On to `NC1=NCCCCC1`, for which the figures for the Selectivity in experiment [1] and in experiment [3] were 8 and 1.8, respectively. Moreover, the values for the IC50 (in experiment [2]; against Nitric oxide synthase 1; against Nitric oxide synthase 3) were 2 µM, 3.5 µM and 16 µM, respectively.

As for `NC1=NCCCN1`, the Selectivity in experiment [1] was determined as 3.5; in experiment [3], 0.7. The concentration for half-maximal inhibition (IC50) in experiment [2] is 25 µM; against Nitric oxide synthase 1, 17 µM; on Nitric oxide synthase 3 it was 87 µM.

For the compound `N/C1=N/CCCCCC1`, the values for the Selectivity in experiment [1] and in experiment [3] were 5.9 and 1, respectively.
